The source of these data is PubChem BioAssay AID623976 (Vanderbilt High Throughput Screening Facility, 2012).

The target of the assay is G protein-activated inward rectifier potassium channel 4 (Homo sapiens) + G protein-activated inward rectifier potassium channel 1 (Homo sapiens) (UniProt P48544+P48549). Description: GIRK1/4 channel activators by electrophysiology, confirmation, HEK-293 hGIRK1/4, whole-cell patch clamp (AID 623976). The settings on record: HEK-293 hGIRK1/4, whole-cell patch clamp Ba2+-sensitive current. An outline of the steps:
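Assay system: HEK-293 cells stably expressing human GIRK1/4 channels. Buffer or medium: 20K external solution, KCl pipette solution. Dosing: compound tested at multiple concentrations. Schedule: recording 24-72 h post-plating. Measured by: whole-cell voltage clamp at -70 mV, 2 mM BaCl2-sensitive current.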
On the technique in general: Patch clamp records ionic current or voltage across a cell membrane.

G protein-activated inward rectifier potassium channel 4 (Homo sapiens) + G protein-activated inward rectifier potassium channel 1 (Homo sapiens), sequence (P48544 whole entry, looked up): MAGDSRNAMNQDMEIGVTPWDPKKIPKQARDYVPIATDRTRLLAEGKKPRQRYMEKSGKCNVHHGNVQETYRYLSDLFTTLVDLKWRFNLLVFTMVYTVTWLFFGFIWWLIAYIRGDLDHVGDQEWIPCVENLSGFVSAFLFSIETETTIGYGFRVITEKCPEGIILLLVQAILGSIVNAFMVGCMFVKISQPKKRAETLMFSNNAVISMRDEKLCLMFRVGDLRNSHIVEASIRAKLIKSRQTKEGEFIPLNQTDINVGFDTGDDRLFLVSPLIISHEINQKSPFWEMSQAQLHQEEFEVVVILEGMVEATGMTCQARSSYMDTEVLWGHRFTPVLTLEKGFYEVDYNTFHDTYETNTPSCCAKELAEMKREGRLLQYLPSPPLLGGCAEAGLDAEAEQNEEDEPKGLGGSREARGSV
G protein-activated inward rectifier potassium channel 4 (Homo sapiens) + G protein-activated inward rectifier potassium channel 1 (Homo sapiens), sequence (P48549 whole entry, looked up): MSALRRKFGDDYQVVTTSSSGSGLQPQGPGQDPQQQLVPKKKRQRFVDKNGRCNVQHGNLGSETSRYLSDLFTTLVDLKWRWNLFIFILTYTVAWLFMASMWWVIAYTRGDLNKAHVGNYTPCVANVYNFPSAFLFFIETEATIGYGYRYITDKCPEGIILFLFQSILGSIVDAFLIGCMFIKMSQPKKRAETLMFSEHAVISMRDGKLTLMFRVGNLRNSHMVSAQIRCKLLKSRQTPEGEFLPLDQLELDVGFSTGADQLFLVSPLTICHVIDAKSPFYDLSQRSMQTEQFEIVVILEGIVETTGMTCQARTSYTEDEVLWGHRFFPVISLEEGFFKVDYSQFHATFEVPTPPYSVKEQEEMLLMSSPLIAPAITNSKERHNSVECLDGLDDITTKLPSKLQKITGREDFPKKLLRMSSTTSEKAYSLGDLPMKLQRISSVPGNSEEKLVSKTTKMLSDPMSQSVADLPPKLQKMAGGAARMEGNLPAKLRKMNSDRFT

One may read the EC50 as the concentration giving half of the maximal effect. Turning to `Cc1cc(NC(=O)Nc2ccc(F)c(F)c2)n(-c2ccccc2)n1`, the EC50 was 1590 nM.
